ChEMBL document CHEMBL5257122, “Structure-Activity relationships of replacements for the triazolopyridazine of Anti-Cryptosporidium lead SLU-2633” (Bioorg Med Chem, 2023)

Key:
[1] = Dissociation constant, pKa of compound; format: physicochemical
In short: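 Basic pKa calculated in silico (CDD Vault, method of Lu et al.), not measured.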

[2] = Lipophilicity, logP of the compound; format: physicochemical; details: octanol/water
In short: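 LogP calculated in silico (CDD Vault, method of Gedeck et al.) as an estimate of lipophilicity.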

[3] = system: HCT-8; assay: Cytotoxicity against human HCT-8 cells assessed as reduction in cell growth; format: functional
[4] = system: Cryptosporidium parvum; assay: Antiparasitic activity against Cryptosporidium parvum infected in human HCT-8 cells assessed as parasitic growth inhibition measured for 48 hrs by fluorescence microscopic analysis; format: functional, organism-based; details: HCT-8, 48 h
In short: (§1)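 C. parvum Iowa isolate oocysts excysted (10 mM HCl, 10 min, 37 °C; then 2 mM sodium taurocholate in PBS, 10 min, 16 °C) and used to infect near-confluent HCT-8 monolayers. Compound added after 3 h, then 45 h more at 37 °C, 5% CO₂. Fixed, stained with fluorescein-Vicia villosa lectin (vacuoles) and Hoechst (nuclei), imaged and counted automatically. 9-point dose-response, ≥2 experiments, n=8 per dose.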

[5] = target: T1, Voltage-gated inwardly rectifying potassium channel KCNH2 (Homo sapiens, UniProt Q12809); assay: Inhibition of hERG in CHO cells at 1 uM by automated patch clamp method relative to control; format: toxicity, cell-based
T1 sequence (Q12809 whole entry): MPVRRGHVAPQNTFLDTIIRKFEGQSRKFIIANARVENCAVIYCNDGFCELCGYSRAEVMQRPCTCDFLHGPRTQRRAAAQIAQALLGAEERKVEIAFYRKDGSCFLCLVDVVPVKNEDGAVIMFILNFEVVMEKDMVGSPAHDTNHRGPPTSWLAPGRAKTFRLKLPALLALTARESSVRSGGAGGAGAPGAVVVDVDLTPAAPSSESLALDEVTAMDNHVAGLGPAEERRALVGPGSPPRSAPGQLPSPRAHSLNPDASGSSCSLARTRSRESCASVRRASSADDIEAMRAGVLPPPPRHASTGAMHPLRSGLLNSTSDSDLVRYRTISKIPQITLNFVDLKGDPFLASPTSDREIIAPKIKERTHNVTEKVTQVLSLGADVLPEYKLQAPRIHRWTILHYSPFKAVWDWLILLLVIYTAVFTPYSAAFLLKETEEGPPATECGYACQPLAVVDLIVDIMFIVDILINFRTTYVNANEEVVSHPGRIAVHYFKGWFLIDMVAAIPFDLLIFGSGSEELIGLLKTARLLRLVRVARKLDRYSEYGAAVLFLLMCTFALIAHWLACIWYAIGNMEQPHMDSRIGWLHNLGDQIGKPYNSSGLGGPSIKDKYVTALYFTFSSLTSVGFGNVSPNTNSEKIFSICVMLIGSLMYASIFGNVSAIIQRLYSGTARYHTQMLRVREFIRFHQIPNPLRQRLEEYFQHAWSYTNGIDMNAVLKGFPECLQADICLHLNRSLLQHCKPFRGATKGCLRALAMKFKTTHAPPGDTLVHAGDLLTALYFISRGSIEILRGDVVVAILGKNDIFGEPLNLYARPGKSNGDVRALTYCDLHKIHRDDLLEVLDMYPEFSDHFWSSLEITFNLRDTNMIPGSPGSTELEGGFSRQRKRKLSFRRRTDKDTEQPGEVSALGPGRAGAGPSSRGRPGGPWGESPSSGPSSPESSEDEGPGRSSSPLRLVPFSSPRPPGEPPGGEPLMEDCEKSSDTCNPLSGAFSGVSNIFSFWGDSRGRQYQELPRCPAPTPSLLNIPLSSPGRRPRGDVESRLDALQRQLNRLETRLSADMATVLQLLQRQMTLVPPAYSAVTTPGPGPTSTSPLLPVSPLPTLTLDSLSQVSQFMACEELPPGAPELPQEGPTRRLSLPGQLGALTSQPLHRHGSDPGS
In short: (§2)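 hERG expressed in CHO cells, automated patch-clamp electrophysiology. Tail current inhibition measured at 1, 10 and 30 μM, each in duplicate, and reported as the average % inhibition.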

[6] = target: T1, Voltage-gated inwardly rectifying potassium channel KCNH2; assay: Displacement of [3H]-dofetilide from human ERG at 10 uM relative to control; format: toxicity
In short: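 Radioligand binding against human hERG potassium channel: % inhibition of [³H]-dofetilide binding by test compound at 10 μM.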

[7] = target: T1, Voltage-gated inwardly rectifying potassium channel KCNH2; assay: Inhibition of hERG in CHO cells at 30 uM by automated patch clamp method relative to control; format: toxicity, cell-based; in short: as §2
[8] = target: T1, Voltage-gated inwardly rectifying potassium channel KCNH2; assay: Inhibition of hERG in CHO cells at 10 uM by automated patch clamp method relative to control; format: toxicity, cell-based; in short: as §2
[9] = system: Cryptosporidium parvum; assay: Antiparasitic activity against Cryptosporidium parvum assessed as reduction in parasitic growth; format: functional, organism-based; in short: as §1

Compound | EC50 [4] [µM] | also measured
O=C(Cc1ccc(Cl)c(Cl)c1)N1CCN(c2ccc3nncn3n2)CC1 |  | pKa [1]: 5.9; logP [2]: 3; CC50 [3]: > 100 µM
O=C(Cc1ccc(Cl)c(Cl)c1)N1CCN(c2ccc(C(F)(F)F)nn2)CC1 | 49 | 
CCCCOC(=O)c1cn2nc(N3CCN(C(=O)Cc4ccc(Cl)c(Cl)c4)CC3)ccc2n1 | 23 | 
Nc1nnc2ccc(N3CCN(C(=O)Cc4ccc(Cl)c(Cl)c4)CC3)nn12 | 65 | 
CC(C)(C)OC(=O)N1CCN(C(=O)Cc2ccc(Cl)c(Cl)c2)CC1 | > 50 | 
O=C(Cc1ccc(Cl)c(Cl)c1)N1CCNCC1 | > 50 | 
O=C(Cc1ccc(Cl)c(Cl)c1)N1CCN(c2nccc(C(F)(F)F)n2)CC1 | > 50 | 
CN(C)C(=O)c1cn2nc(N3CCN(C(=O)Cc4ccc(Cl)c(Cl)c4)CC3)ccc2n1 | 38 | 
Cc1cc2nncn2nc1N1CCN(C(=O)Cc2ccc(Cl)c(Cl)c2)CC1 | 23 | 
Cc1nnc2ccc(N3CCN(C(=O)Nc4ccc(Cl)c(Cl)c4)CC3)nn12 | 26 | 
O=C(Cc1ccc(Cl)c(Cl)c1)N1CCN(c2ccn3nccc3n2)CC1 | 47 | 
O=C(Cc1ccc(Cl)c(Cl)c1)N1CCN(c2ncc([N+](=O)[O-])s2)CC1 | 20 | 
O=C(Cc1ccc(Cl)c(Cl)c1)N1CCN(c2ccc3ncccc3n2)CC1 | 38 | 
O=C(Nc1nc2cc(N3CCN(C(=O)Cc4ccc(Cl)c(Cl)c4)CC3)ccc2s1)c1ccccc1 | 93 | 
O=C(Cc1ccc(Cl)c(Cl)c1)N1CCN(c2nc3ccccc3s2)CC1 | 36 | 
O=C(Cc1ccc(Cl)c(Cl)c1)N1CCN(C2=Nn3cnnc3CC2)CC1 | 1.2 | pKa [1]: 4.4; inhibition (INH) [5]: 8.7%; logP [2]: 1.8; Activity [6]: 15%; inhibition (INH) [7]: 61%; inhibition (INH) [8]: 34%
Nc1nc2cc(N3CCN(C(=O)Cc4ccc(Cl)c(Cl)c4)CC3)ccc2s1 | 16 | 
O=C(Cc1ccc(Cl)c(Cl)c1)N1CCN(c2ccc3nc(C(=O)N4CCOCC4)cn3n2)CC1 | > 50 | 
O=C(Nc1ccc(Cl)c(Cl)c1)N1CCN(c2ncc(C(F)(F)F)cn2)CC1 | > 25 | 
Cc1cc(N2CCN(C(=O)Nc3ccc(Cl)c(Cl)c3)CC2)nn2cnnc12 | 24 | 
O=C(Nc1ccc(Cl)c(Cl)c1)N1CCN(c2ccccc2)CC1 | 20 | 
O=C(Cc1ccc(Cl)c(Cl)c1)N1CCN(c2ccc3nonc3c2)CC1 | 24 | 
O=C(Nc1ccc(Cl)c(Cl)c1)N1CCN(c2ccc3nnc(Cl)n3n2)CC1 | 12 | 

Compound | EC50 [4] [µM] | also measured
O=C(Cc1ccc(Cl)c(Cl)c1)N1CCN(c2ccc3[nH]ncc3n2)CC1 | 28 | 
O=C(O)c1cn2nc(N3CCN(C(=O)Cc4ccc(Cl)c(Cl)c4)CC3)ccc2n1 | > 50 | 
O=C(Cc1ccc(Cl)c(Cl)c1)N1CCN(c2ccc3c(cnn3Cc3ccccc3)n2)CC1 | 45 | 
O=C(Cc1ccc(Cl)c(Cl)c1)N1CCN(c2ccccn2)CC1 | > 50 | 
O=C(Nc1ccc(Cl)c(Cl)c1)N1CCN(c2cn3ccnc3cn2)CC1 | > 25 | 
Cc1nc2nc(N3CCN(C(=O)Cc4ccc(Cl)c(Cl)c4)CC3)ccc2s1 | 18 | 
O=C(Cc1ccc(Cl)c(Cl)c1)N1CCN(c2ccc3nnc(-c4ccccc4)n3n2)CC1 | 15 | 
O=C(Cc1ccc(Cl)c(Cl)c1)N1CCN(c2ccc3nnc(-c4ccncc4)n3n2)CC1 | > 50 | 
O=C(Cc1ccc(Cl)c(Cl)c1)N1CCN(c2ccc3nc[nH]c3c2)CC1 | 20 | 
Nc1nc2nc(N3CCN(C(=O)Cc4ccc(Cl)c(Cl)c4)CC3)ccc2s1 | 3.2 | pKa [1]: 5.9; Activity [6]: 34%
O=C(Cc1ccc(Cl)c(Cl)c1)N1CCN(c2ccc3cn[nH]c3c2)CC1 | 26 | 
O=C(Nc1ccc(Cl)c(Cl)c1)N1CCN(C2=Nn3cnnc3CC2)CC1 | 13 | logP [2]: 2.3
O=C(Nc1nc2nc(N3CCN(C(=O)Cc4ccc(Cl)c(Cl)c4)CC3)ccc2s1)c1ccccc1 | 2.9 | pKa [1]: 7.7; Activity [6]: 47%
O=C(Nc1nc2nc(N3CCN(C(=O)Cc4ccc(Cl)c(Cl)c4)CC3)ccc2s1)c1ccncc1 | 7.3 | 
O=C(Cc1ccc(Cl)c(Cl)c1)N1CCN(c2ccc3nnc(N4CCOCC4)n3n2)CC1 | 48 | 
Cc1cccc(N2CCN(C(=O)Cc3ccc(Cl)c(Cl)c3)CC2)n1 | 36 | 
Cc1nnc2ccc(N3CCN(C(=O)Cc4ccc(Cl)c(Cl)c4)CC3)nn12 | 30 | 
CC(=O)Oc1ccccc1C(=O)Nc1ncc([N+](=O)[O-])s1 [NITAZOXANIDE] | 3.7 | 
COc1ccc(N2CCN(C(=O)Cc3ccc(Cl)c(Cl)c3)CC2)nn1 | 57 | 
Nc1cn2nc(N3CCN(C(=O)Cc4ccc(Cl)c(Cl)c4)CC3)ccc2n1 | > 50 | 
O=C(Cc1ccc(Cl)c(Cl)c1)N1CCN(c2ccccc2)CC1 | 42 | pKa [1]: 3; Activity [6]: 2%
CNc1nccc(N2CCN(C(=O)Nc3ccc(Cl)c(Cl)c3)CC2)n1 | > 25 | 
Cc1nc2cc(N3CCN(C(=O)Cc4ccc(Cl)c(Cl)c4)CC3)ccc2s1 | 14 | 

Compound | EC50 [4] [µM] | also measured
Cc1cc(N2CCN(C(=O)Cc3ccc(Cl)c(Cl)c3)CC2)nn2cnnc12 | 61 | 
O=C(Nc1ccc(Cl)cc1)N1CCN(c2ccc3nncn3n2)CC1 |  | EC50 [9]: 2.1 µM
O=C(Cc1ccc(Cl)c(Cl)c1)N1CCN(c2ccc3ccccc3n2)CC1 | 46 | 
O=C(Cc1ccc(Cl)c(Cl)c1)N1CCN(c2ccc3nccn3n2)CC1 | 63 | 
O=C(Nc1ccc(Cl)c(Cl)c1)N1CCN(c2nc3ccccc3[nH]2)CC1 | 17 | 
O=C(Cc1ccc(Cl)c(Cl)c1)N1CCN(c2ccc3[nH]c(=O)sc3c2)CC1 | > 50 | 
O=C(Cc1ccc(Cl)c(Cl)c1)N1CCN(c2ccc3nnc(Cl)n3n2)CC1 | 29 | 
O=C(Nc1ccc(Cl)c(Cl)c1)N1CCN(c2ccc3nccn3n2)CC1 | 16 | pKa [1]: 6.4; Activity [6]: 77%
CCOC(=O)c1cn2nc(N3CCN(C(=O)Cc4ccc(Cl)c(Cl)c4)CC3)ccc2n1 | 58 | 
O=C(Cc1ccc(Cl)c(Cl)c1)N1CCN(c2nc3ccccc3o2)CC1 | > 50 | 
O=C(Cc1ccc(Cl)c(Cl)c1)N1CCN(c2ccc3nnc(C(F)(F)F)n3n2)CC1 | 29 | 
Cn1ncc2nc(N3CCN(C(=O)Cc4ccc(Cl)c(Cl)c4)CC3)ccc21 | > 50 | 
Cc1cc2nncn2nc1N1CCN(C(=O)Nc2ccc(Cl)c(Cl)c2)CC1 | 25 | 
O=C(Cc1ccc(Cl)c(Cl)c1)N1CCN(c2ccc3cc[nH]c3n2)CC1 | 30 | 
O=C(Nc1ccc(Cl)c(Cl)c1)N1CCN(c2ccc3nncn3n2)CC1 |  | pKa [1]: 5.9; logP [2]: 4
O=C(Cc1ccc(Cl)c(Cl)c1)N1CCN(c2ccc3nnc(-c4ccnc(C(F)(F)F)c4)n3n2)CC1 | 6.1 | pKa [1]: 6; Activity [6]: 95%
Cc1nccc(N2CCN(C(=O)Cc3ccc(Cl)c(Cl)c3)CC2)n1 | > 50 | 
O=C(Cc1ccc(Cl)c(Cl)c1)N1CCN(c2ccc3nn(Cc4ccccc4)cc3n2)CC1 | 7.8 | pKa [1]: 6.2; Activity [6]: 80%
O=C(Cc1ccc(Cl)c(Cl)c1)N1CCN(c2ncccn2)CC1 | > 50 | 
O=C(Cc1ccc(Cl)c(Cl)c1)N1CCN(c2cc3ccncc3cn2)CC1 | 50 | 
O=C(Cc1ccc(Cl)c(Cl)c1)N1CCN(c2ccc3nnc(Cc4ccccc4)n3n2)CC1 | 16 | 
O=C(Nc1ccc(Cl)c(Cl)c1)N1CCN(c2ccc3nnc(C(F)(F)F)n3n2)CC1 | 11 | 
